The source of these data is paper PMC4477354 (Diabetes, 2015).

Where two headings read alike, the source gives them in different places. Some results are limits rather than exact numbers.

Series [1] is classed as in vivo, rat. Particulars: rats. In outline:
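Overnight-fasted rats, n = 8–10/dose, got NPH insulin or DET i.p. at 0, 0.1, 0.3, 1, 3 or 10 units/kg. They were anesthetized with isoflurane at 25 min and cisternal CSF drawn at 30 min, then blood collected. Insulin by ELISA (2 h at 4°C; conjugate 30 min; substrate 40 min). Glucose by glucometer in duplicate. Factorial ANOVA.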

The format of series [2] is in vivo, rat. The settings on record: rats, 0.5 units/kg i.p. In outline: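 Rats, n = 6–8/time point, overnight-fasted, were given 0.5 units/kg i.p. NPH insulin or DET. Cisternal CSF taken under isoflurane at 5, 10, 20, 40, 80, 160 or 320 min, followed by EDTA blood. Insulin by ELISA with standards from each injected insulin. Plasma glucose by glucometer in duplicate. Factorial ANOVA.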

The nature of series [3]: Food intake and body weight after third-ventricular. It counts as in vivo, rat. The settings on record: rats, 8 mU I3VT. The gist of the method:
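Rats carried a third-ventricle cannula (2.2 mm posterior to bregma, midline), checked by drinking >5 mL within 30 min after 10 ng angiotensin II. Rats (n = 16) were handled for 4 days with food removed for the last 4 h of light. In randomized crossover 1 week apart, they received 8 mU DET or NPH insulin, or 2 µL saline, 1 h before dark. Food returned at dark; intake and weight taken at 24 and 48 h. Repeated-measures ANOVA, Tukey.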

Series [4] is classed as in vivo, rat. Particulars: rats, 0.5 units/kg s.c.; for CSF insulin at 6, 12 and 24 h / plasma glucose at 6 h and 12 h: Ps < 0.05; for time by which plasma insulin had returned to baseline: sampled 0, 6, 12, 24, 48, 72 h. In outline: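 Overnight-fasted rats, n = 7–8/group, received GLAR or DET 0.5 units/kg s.c. CSF (~150 µL) taken from the cisterna magna under isoflurane at 0, 6, 12, 24, 48 or 72 h, then blood collected after decapitation. Insulin by ELISA with standards from each injected insulin (450 minus 630 nm). Plasma glucose by glucometer in duplicate. Factorial ANOVA.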

The format of series [5] is in vivo, mouse. The settings on record: mice, 1 unit/kg s.c.; for CSF insulin at 6 and 12 h: Ps < 0.05; for time by which plasma insulin had returned to baseline: sampled 0, 6, 12, 24, 48 h. The gist of the method:
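Mice fasted 4 h, n = 7–8/group, given 1 unit/kg s.c. GLAR or DET. CSF (~15 µL, glass capillary) drawn from the cisterna magna under isoflurane at baseline and 6, 12, 24, 48 h, then trunk blood taken into chilled EDTA. Insulin measured by ELISA against standards made from each injected insulin. Blood-contaminated CSF discarded; factorial ANOVA.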

Series [6] can be described thus: Food intake, body weight and body composition. Particulars: mice, P < 0.05; for body fat compared with the saline-control group: NMR. The class given is in vivo, mouse. The gist of the method:
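Mice were first matched by fat mass using NMR while conscious. They then received (n = 12/group) daily s.c. saline, DET or GLAR at 1 unit/kg for 6 weeks. Body weight and food intake recorded weekly; NMR body composition repeated at the end. Repeated-measures ANOVA with Tukey post hoc.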

The format of series [7] is in vivo, mouse. Particulars: mice, 1 unit/kg s.c. daily for 6 weeks, n = 7-9/group, P < 0.05. The gist of the method:
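Mice, n = 7–9/group, were injected s.c. daily for 6 weeks with saline, GLAR or DET (1 unit/kg). CSF from the cisterna magna (isoflurane, 4-h fast) and EDTA plasma were taken 24 h after the last dose. Insulin measured by ELISA on 10 µL CSF or 5 µL plasma, against standards from the injected insulins.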

For series [8] the following is noted: extended by albumin binding of the attached fatty acid; cited from earlier work.
Series [9] concerns insulin receptor. The settings on record: mice, cited from earlier work.
For series [10] the following is noted: overweight humans, intravenous; cited from earlier work.
The conditions of series [11]: men, plasma glucose comparably clamped; cited from earlier work.
The conditions of series [12]: clinical trials, basal insulin replacement; cited from earlier work.
[13] abbreviates: 1 unit/kg s.c. daily for 6 weeks.

For the substance Insulin detemir, the “plasma glucose after 30 min” value in [1] (0-10 units/kg i.p., 30 min postinjection, glucometer) is “dose-dependent decrease”. Moreover, the “plasma insulin after 30 min” value in series [1] (0-10 units/kg i.p., 30 min postinjection, insulin ELISA, n = 8-10/dose) is given as “increased at all doses”. In series [1] (0-10 units/kg i.p., CSF sampled 30 min postinjection, insulin ELISA), the “CSF insulin after 30 min” value is “elevated after all doses”. Moreover, in series [1] (i.p., 30 min postinjection), the “dose at which apparent saturation of CSF insulin levels occurred” value is listed as not above 3 units/kg. For the same substance, the “plasma glucose levels over time” value in series [2] (5-320 min, P < 0.05) is “relatively constant level for the duration of the experiment”. Further, the “plasma glucose at 80, 160 and 320 min, DET relative to NPH” value in series [2] (Ps < 0.05) was “sustained hypoglycemia”. Moreover, the “insulin in plasma (160 and 320 min) and CSF (320 min), DET relative to NPH” value in [2] (planned comparison, P < 0.05) was “more prolonged elevation of insulin”. For the same substance, in series [2] (sampled up to 320 min), the “time at which CSF insulin reached baseline” value is on record as more than 320 min and the “time at which plasma insulin was no longer elevated relative to baseline” value is more than 320 min. Moreover, in series [3] (P < 0.05), the “body weight after 24 h” value is on record as “significant weight loss” and the “body weight after 48 h” value is “maintaining this weight loss”. Also, the “food intake after 48 h relative to saline” value in series [3] (crossover, n = 16) is on record as “remained significantly reduced”. For the same substance, in series [3] (crossover, n = 16, P < 0.05), the “food intake over 24 h relative to saline” value was “ate significantly less food”. For the same substance, in series [4], the “CSF insulin at 48 h” value was “continued to have elevated CSF insulin”; the “CSF insulin at 6, 12 and 24 h” value is reported as “comparably increased”; the “plasma glucose at 6 h and 12 h” value is reported as “reduced”; the “time by which plasma insulin had returned to baseline” value is recorded as not above 24 h. In addition, the “plasma insulin at 6 h, DET compared with GLAR” value in series [4] (n = 7-8/group, P < 0.05) is “elevated more”. In addition, in series [5], the “CSF insulin after 24 and 48 h” value was “elevated CSF insulin levels”; the “CSF insulin at 6 and 12 h” value is reported as “comparably increased”; the “time by which plasma insulin had returned to baseline” value is listed as not above 24 h. For the same substance, in series [5] (n = 7-8/group, P < 0.05), the “plasma insulin at 6 h, DET compared with GLAR” value was “elevated to a greater extent”. In series [6] (setting [13]), the “body fat compared with the saline-control group” value is “significantly lower” and the “cumulative food intake compared with GLAR or saline groups” value is reported as “significantly lower”. In addition, the “CSF insulin relative to controls 24 h after the final injection” value in [7] is listed as “had increased insulin”. Besides, in series [8], the plasma half-life is 5 to 7 h. Moreover, the “uptake into the brain” value in [9] (insulin in brain tissue extracts) was “preferential uptake of DET into the brain”. Further, the “phosphorylation of the insulin receptor in hypothalamus” value in series [9] was “selectively increased phosphorylation of the insulin receptor”. For the same substance, in [10], the cerebrocortical activity entry is on record as “increased cerebrocortical activity”. Moreover, in series [11], the “electroencephalogram activity in the frontal cortex compared with regular insulin” value is “significant change in electroencephalogram activity” and the “food intake compared with regular insulin” value is reported as “significant reduction of food intake”. The “weight gain compared with other long-acting formulations” value in [12] is given as “less weight gain”.
In the case of insulin glargine, in series [4], the “CSF insulin at 48 h” value was “returned to baseline”; the “plasma glucose at 24 h” value is given as “remained lower”; the “CSF insulin at 6, 12 and 24 h” value is reported as “comparably increased”; the “plasma glucose at 6 h and 12 h” value is given as “reduced”. In series [4], the “time by which plasma insulin had returned to baseline” value is reported as not above 48 h. Moreover, the “plasma insulin at 12 h, DET compared with GLAR” value in series [4] (P < 0.05) is “higher plasma insulin”. Further, in [5], the “CSF insulin after 24 and 48 h” value is “lower at 24 h and had returned to baseline by 48 h”; the “CSF insulin at 6 and 12 h” value is “comparably increased”; the “time by which plasma insulin had returned to baseline” value is reported as not above 48 h. Further, the “plasma insulin at 12 h, DET compared with GLAR” value in series [5] (P < 0.05) was “higher plasma concentrations”. Moreover, the “body fat compared with the saline-control group” value in [6] (setting [13]) is recorded as “higher”. The “body weight relative to saline-treated animals by week 6” value in series [6] (1 unit/kg s.c. daily) is on record as “increased relative to that of saline-treated animals”. For the same substance, in series [7], the “plasma insulin relative to controls 24 h after the final injection” value is on record as “continued to have elevated plasma insulin”.
